According to ChEMBL document CHEMBL4334444, “Studies of Jatrogossone A as a Reactive Oxygen Species Inducer in Cancer Cellular Models” (J Nat Prod, 2019):
The source made the active and inactive calls. No cut-off for these calls is given here.

Key:
[1] = system: U2OS; assay: Induction of apoptosis in human U2OS cells assessed as increase in caspase 3/7 activity incubated for 24 hrs by caspase 3/7 reagent based ApoTox-Glo triplex assay; format: functional, cell-based
Summary of the method: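 ApoTox-Glo Triplex assay in KOPN-8 or U2OS cells. Cells were incubated 12 h at 37 °C, then treated 24 h across 100–0.15 μM. Viability (GF-AFC, 400Ex/505Em) and cytotoxicity (bis-AAF-R110, 485Ex/520Em) were read after 30 min at 37 °C. Caspase-Glo 3/7 luminescence was then read after 0.5 h at room temperature. Values are mean ± SEM of three independent experiments.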

[2] = system: KOPN-8; assay: Cytotoxicity against human KOPN8 cells assessed as cell viability at 0.95 to 125 uM after 72 hrs in presence of pan caspase inhibitor, Z-VAD-FMK by CellTiter-Glo assay; format: functional, cell-based

CC(=O)O[C@H]1/C2=C/[C@@H](C)C(=O)C[C@H]3[C@@H](/C=C(\C)C(=O)[C@H]2C[C@H]1C)C3(C)C
Activity [1]: Dose-dependent effect
Activity [2]: inactive
